Source: ChEMBL document CHEMBL4177769, “Highly Selective and Potent Ectonucleotide Pyrophosphatase-1 (NPP1) Inhibitors Based on Uridine 5'-Pα,α-Dithiophosphate Analogues” (J Med Chem, 2018)

Key:
[1] = Drug level treated with UTP 5'-O-Palpha,alpha-dithiophosphate at 2 mM at pH 11.7 at room temperature after 25 days by 31P NMR method; assay type: physicochemical; conditions: pH 11.7, 600 h, 2000 µM
[2] = Drug level treated with UTP 5'-O-Palpha,alpha-dithiophosphate at 2 mM at pH 1.7 at room temperature after 23 days by 31P NMR method; assay type: physicochemical; conditions: pH 1.7, 552 h, 2000 µM
[3] = biological target: T1, Ectonucleoside triphosphate diphosphohydrolase 1 (Homo sapiens) (UniProt P49961); assay: Activation of human NTPDase1 using ATP as substrate preincubated for 3 mins followed by substrate addition measured after 10 mins by malachite green reagent-based assay relative to control
T1 sequence (whole entry): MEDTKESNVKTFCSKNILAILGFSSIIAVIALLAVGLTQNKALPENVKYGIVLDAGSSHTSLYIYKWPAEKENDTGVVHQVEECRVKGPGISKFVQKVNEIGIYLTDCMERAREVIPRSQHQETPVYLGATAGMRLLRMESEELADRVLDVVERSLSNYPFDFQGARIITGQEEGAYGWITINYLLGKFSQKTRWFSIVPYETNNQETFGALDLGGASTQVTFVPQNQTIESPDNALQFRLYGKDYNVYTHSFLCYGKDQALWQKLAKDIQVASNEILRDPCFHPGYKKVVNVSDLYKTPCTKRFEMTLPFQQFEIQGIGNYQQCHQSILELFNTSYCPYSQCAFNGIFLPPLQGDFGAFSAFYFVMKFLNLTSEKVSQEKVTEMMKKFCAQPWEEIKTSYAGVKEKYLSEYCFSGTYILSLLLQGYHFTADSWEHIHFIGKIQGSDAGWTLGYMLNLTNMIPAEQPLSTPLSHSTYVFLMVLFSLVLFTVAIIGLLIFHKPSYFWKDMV
In short: (§1)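 Compound at 100 μM, 3 min preincubation, 100 μM ATP, 10 min. Stopped with malachite green; Pi read at 630 nm. Blank with enzyme added after stop subtracted. Activity with ATP alone taken as 100%.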

[4] = biological target: T2, Ectonucleoside triphosphate diphosphohydrolase 3 (Homo sapiens) (UniProt O75355); assay: Activation of human NTPDase3 using ATP as substrate preincubated for 3 mins followed by substrate addition measured after 10 mins by malachite green reagent-based assay relative to control; in short: as §1
T2 sequence (whole entry): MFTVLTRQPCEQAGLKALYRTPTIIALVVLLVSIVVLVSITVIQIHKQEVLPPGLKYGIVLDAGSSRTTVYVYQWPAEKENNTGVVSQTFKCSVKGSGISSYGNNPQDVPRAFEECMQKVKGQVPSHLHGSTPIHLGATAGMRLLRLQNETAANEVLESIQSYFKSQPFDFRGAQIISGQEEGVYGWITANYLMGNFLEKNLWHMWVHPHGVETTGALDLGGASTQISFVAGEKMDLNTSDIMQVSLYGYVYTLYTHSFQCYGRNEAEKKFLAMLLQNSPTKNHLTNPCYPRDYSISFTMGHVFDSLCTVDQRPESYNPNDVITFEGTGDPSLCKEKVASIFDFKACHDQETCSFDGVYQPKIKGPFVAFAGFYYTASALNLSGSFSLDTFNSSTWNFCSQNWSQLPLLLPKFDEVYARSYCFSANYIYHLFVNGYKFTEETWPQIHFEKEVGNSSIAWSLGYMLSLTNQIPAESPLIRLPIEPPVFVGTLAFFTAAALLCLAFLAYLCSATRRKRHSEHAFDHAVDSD

[5] = biological target: T3, Ectonucleoside triphosphate diphosphohydrolase 8 (Homo sapiens) (UniProt Q5MY95); assay: Activation of human NTPDase8 using ATP as substrate preincubated for 3 mins followed by substrate addition measured after 10 mins by malachite green reagent-based assay relative to control; in short: as §1
T3 sequence (whole entry): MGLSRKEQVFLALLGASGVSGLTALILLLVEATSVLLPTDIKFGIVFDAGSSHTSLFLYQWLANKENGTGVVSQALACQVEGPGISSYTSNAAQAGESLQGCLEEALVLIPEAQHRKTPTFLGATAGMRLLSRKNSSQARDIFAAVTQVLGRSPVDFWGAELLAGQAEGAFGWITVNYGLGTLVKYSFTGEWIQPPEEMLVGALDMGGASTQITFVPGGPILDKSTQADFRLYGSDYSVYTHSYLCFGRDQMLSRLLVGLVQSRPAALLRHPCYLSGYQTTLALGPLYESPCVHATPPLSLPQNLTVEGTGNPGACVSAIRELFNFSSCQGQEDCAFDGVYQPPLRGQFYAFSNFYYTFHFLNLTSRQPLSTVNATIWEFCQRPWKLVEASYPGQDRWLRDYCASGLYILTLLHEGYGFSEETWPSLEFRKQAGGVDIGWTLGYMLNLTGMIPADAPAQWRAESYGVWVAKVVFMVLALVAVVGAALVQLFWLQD

[6] = biological target: T4, Ectonucleoside triphosphate diphosphohydrolase 2 (Homo sapiens) (UniProt Q9Y5L3); assay: Activation of human NTPDase2 using ATP as substrate preincubated for 3 mins followed by substrate addition measured after 10 mins by malachite green reagent-based assay relative to control; in short: as §1
T4 sequence (whole entry): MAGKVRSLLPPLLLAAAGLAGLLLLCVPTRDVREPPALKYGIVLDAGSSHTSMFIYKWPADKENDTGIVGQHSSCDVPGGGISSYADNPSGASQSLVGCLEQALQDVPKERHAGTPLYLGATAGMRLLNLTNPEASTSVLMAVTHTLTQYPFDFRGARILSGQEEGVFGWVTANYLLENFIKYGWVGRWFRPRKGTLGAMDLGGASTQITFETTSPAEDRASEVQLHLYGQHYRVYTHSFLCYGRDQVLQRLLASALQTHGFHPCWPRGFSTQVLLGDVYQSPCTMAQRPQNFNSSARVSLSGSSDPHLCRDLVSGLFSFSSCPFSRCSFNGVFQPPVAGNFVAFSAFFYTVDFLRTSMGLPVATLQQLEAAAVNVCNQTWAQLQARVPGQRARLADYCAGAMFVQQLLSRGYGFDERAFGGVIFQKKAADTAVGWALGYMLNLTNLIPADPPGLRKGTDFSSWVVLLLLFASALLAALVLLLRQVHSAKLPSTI

SMILES	Drug metabolism [1]	Drug metabolism [2]	Activity [3] [%]	Activity [4] [%]	Activity [5] [%]	Activity [6] [%]
O=c1ccn([C@@H]2O[C@H](COP(=S)(S)OP(=O)(O)O)[C@@H](O)[C@H]2O)c(=O)[nH]1 (stereo partly specified)	Metabolite_Detected	Metabolite_Detected				
O=c1ccn([C@@H]2O[C@H](COP(=S)(S)OP(=O)(O)OP(=O)(O)O)[C@@H](O)[C@H]2O)c(=O)[nH]1 (stereo partly specified)			7 to 27	7 to 27	7 to 27	7 to 27
